In ChEMBL document CHEMBL1157554, “Biomimetic synthesis and anti-HIV activity of dimeric phloroglucinols” (Bioorg Med Chem, 2010):
pEC50, pIC50: −log10 of the molar value.

How the values were obtained:
[1] = Cytotoxicity against GFP expressing human CEM cells assessed as maximal non-toxic concentration after 48 to 72 hrs by MTT assay; assay type: cell-based, CCRF-CEM
How it was run: (§1)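 MTT assay on uninfected CEM-GFP cells seeded at 2 × 10⁴ cells/well. Samples were added at various concentrations, with untreated or vehicle-treated controls, and incubated 48–72 h. Formazan was solubilized and absorbance read at 540 nm. Non-toxic concentrations were carried into antiviral screening. CC50 was from triplicate determinations.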

[2] = test system: Human immunodeficiency virus 1; experiment: Antiviral activity against HIV1 NL4-3 infected in GFP expressing human CEM cells assessed as inhibition of viral p24 antigen production at non-toxic concentration after 7 days postinfection by ELISA; assay type: functional, CCRF-CEM
How it was run: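 CEM-GFP reporter T cells infected with HIV-1 NL4.3 at MOI 0.05 and cultured with samples at the highest non-toxic concentration. Virus production was measured in culture supernatant on day 7 post-infection by p24 antigen capture ELISA.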

[3] = test system: Human immunodeficiency virus 1; experiment: Antiviral activity against HIV1 NL4-3 infected in GFP expressing human CEM cells assessed as inhibition of viral infection measured after 9 days postinfection by microfluorometry; assay type: functional, organism-based; settings: Human immunodeficiency virus 1, NL4-3, CCRF-CEM, 216 h
How it was run: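 CEM-GFP human CD4+ T cells, which carry an integrated LTR-driven GFP reporter, infected with HIV-1 NL4.3 at MOI 0.05. Cells were incubated with samples for up to 9 days post-infection. Infection was followed by GFP fluorescence microscopy, and screening inhibition was quantified by GFP microfluorometry. IC50 is the concentration giving 50% inhibition of infected cells (n = 3).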

[4] = Cytotoxicity against GFP expressing human CEM cells after 48 to 72 hrs by MTT assay; assay type: cell-based, CCRF-CEM; how it was run: as §1
[5] = biological target: Human immunodeficiency virus type 1 reverse transcriptase (Human immunodeficiency virus 1) (UniProt Q72547); experiment: Inhibition of HIV1 reverse transcriptase at 20 ug/mL by EIA
[6] = biological target: Human immunodeficiency virus type 1 reverse transcriptase (Human immunodeficiency virus 1, UniProt Q72547); experiment: Inhibition of HIV1 reverse transcriptase by EIA
[7] = test system: Human immunodeficiency virus; experiment: Inhibition of HIV reverse transcriptase at 25 ug/mL

Compound | MNTC [1] [µM] | inhibition (INH) [2] [%] | pIC50 [3] | CC50 [4] [µM] | inhibition [5] [%] | pEC50 [6] | inhibition [7] [%]
CC(=O)c1c(O)c(C(C)=O)c(O)c(C(c2c(O)c(C(C)=O)c(O)c(C(C)=O)c2O)c2ccnc3ccccc23)c1O | 35.8 | 71.1 | 4.73 | 93.4 | 80.5 | 6.33 | –
CC(C)CC(=O)c1c(O)c(C(=O)CC(C)C)c(O)c(C(CCc2ccccc2)c2c(O)c(C(=O)CC(C)C)c(O)c(C(=O)CC(C)C)c2O)c1O | 0.71 | 15 | – | – | – | – | –
CC(=O)c1c(O)c(C(C)=O)c(O)c(C(CCc2ccccc2)c2c(O)c(C(C)=O)c(O)c(C(C)=O)c2O)c1O | 1.87 | 16 | – | – | – | – | –
CC(C)CC(=O)c1c(O)c(C(=O)CC(C)C)c(O)c(C(c2ccc(OCc3ccccc3)cc2)c2c(O)c(C(=O)CC(C)C)c(O)c(C(=O)CC(C)C)c2O)c1O | 5.75 | 70 | 5.57 | 24 | 87.8 | 5.99 | –
CC(C)CC(=O)c1c(O)c(C(=O)CC(C)C)c(O)c(C(c2ccc(O)cc2)c2c(O)c(C(=O)CC(C)C)c(O)c(C(=O)CC(C)C)c2O)c1O | 1.45 | 15.6 | – | – | – | – | –
CC(C)CC(=O)c1c(O)c(C=O)c(O)c(Cc2c(O)c(C=O)c(O)c(C(=O)CC(C)C)c2O)c1O | 4.1 | 0 | – | – | – | – | –
CC(C)CC(=O)c1c(O)c(C(=O)CC(C)C)c(O)c(C(c2c(O)c(C(=O)CC(C)C)c(O)c(C(=O)CC(C)C)c2O)c2ccnc3ccccc23)c1O | 3.44 | 30.1 | – | – | – | – | –
CC(C)C(=O)c1c(O)c(Cc2c(O)c(C(=O)C(C)C)c(O)c(C(=O)C(C)C)c2O)c(O)c(C(=O)C(C)C)c1O | 0.09 | 0 | – | – | – | – | –
CC(=O)c1c(O)c(C(C)=O)c(O)c(C(c2ccc(N(C)C)cc2)c2c(O)c(C(C)=O)c(O)c(C(C)=O)c2O)c1O | 9.07 | 60.6 | 5.22 | 22.1 | 13.4 | – | –
CC(C)CC(=O)c1c(O)c(Cc2c(O)c(C(=O)CC(C)C)c(O)c(C(=O)CC(C)C)c2O)c(O)c(C(=O)CC(C)C)c1O | 0.17 | 0 | – | – | – | – | –
CCC(c1c(O)c(C(C)=O)c(O)c(C(C)=O)c1O)c1c(O)c(C(C)=O)c(O)c(C(C)=O)c1O | 2.17 | 17.5 | – | – | – | – | –
CC(=O)c1c(O)c(C(C)=O)c(O)c(C(c2ccc(O)cc2)c2c(O)c(C(C)=O)c(O)c(C(C)=O)c2O)c1O | 14.3 | 56 | – | – | – | – | –
CC(=O)c1c(O)c(C(C)=O)c(O)c(C(c2ccco2)c2c(O)c(C(C)=O)c(O)c(C(C)=O)c2O)c1O | 15.1 | 73 | 5.17 | 61.2 | 16.2 | – | –
CC(C)CC(=O)c1c(O)c(C(=O)CC(C)C)c(O)c(C(c2ccccn2)c2c(O)c(C(=O)CC(C)C)c(O)c(C(=O)CC(C)C)c2O)c1O | 7.39 | 64.7 | 5.47 | 38.1 | 0 | – | –
CC(C)CC(=O)c1c(O)c(C(=O)CC(C)C)c(O)c(C(c2ccc3c(c2)OCO3)c2c(O)c(C(=O)CC(C)C)c(O)c(C(=O)CC(C)C)c2O)c1O | 2.77 | 13.9 | – | – | – | – | –
CC(=O)c1c(O)c(Cc2c(O)c(C(C)=O)c(O)c(C(C)=O)c2O)c(O)c(C(C)=O)c1O | 0.23 | 0 | – | – | – | – | –
CC(C)CC(=O)c1c(O)c(C=O)c(O)c(C(c2ccccn2)c2c(O)c(C=O)c(O)c(C(=O)CC(C)C)c2O)c1O | 15.9 | 26.9 | – | – | – | – | –
CC(C)CC(=O)c1c(O)c(C(=O)CC(C)C)c(O)c(C(c2ccco2)c2c(O)c(C(=O)CC(C)C)c(O)c(C(=O)CC(C)C)c2O)c1O | 3.75 | 56.8 | – | – | – | – | –
Cc1cn([C@H]2C[C@H](N=[N+]=[N-])[C@@H](CO)O2)c(=O)[nH]c1=O [ZIDOVUDINE] | 5 | 89.75 | – | 24.1 | – | – | –
CC(C)CC(=O)c1c(O)c(C=O)c(O)c(C(c2ccc(OCc3ccccc3)cc2)c2c(O)c(C=O)c(O)c(C(=O)CC(C)C)c2O)c1O | 7.46 | 0 | – | – | – | – | –
CC(C)CC(=O)c1c(O)c(C(=O)CC(C)C)c(O)c(C(c2ccccc2)c2c(O)c(C(=O)CC(C)C)c(O)c(C(=O)CC(C)C)c2O)c1O | 0.74 | 66.5 | 6.55 | 3.15 | 4.61 | – | –
COc1c(C)c(O)c(C(C)=O)c(O)c1Cc1c(O)c(CC=C(C)C)c(O)c(C(C)=O)c1O | – | – | – | – | – | – | 90
CC(=O)c1c(O)c(C(C)=O)c(O)c(C(c2c(O)c(C(C)=O)c(O)c(C(C)=O)c2O)C2CCCCC2)c1O | 9.73 | 78.5 | 5.39 | 58.9 | 0 | – | –
